Assay results published in ChEMBL document CHEMBL1126315, “Pyrrolobenzodiazepines and related systems. 2. Synthesis and biological properties of isonoraptazepine derivatives” (1992).

Experiments:
Type in all cases: functional
Mus musculus [1] = assay: Compound was tested for total number of falls in 100 seconds after intraperitoneal administration of 37.5 mg/Kg in mice by rotarod test
Method in brief: (§1)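 Mice (Swiss inbred, 5 male + 5 female per group) dosed ip in 1% Tween 80; Rota-Rod motor coordination assessed 80 min later. Falls counted over a 100 s observation period. Mean ± SEM vs vehicle controls, Dunnett t test.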

Mus musculus [2] = assay: Compound was tested for total number of movements in 5 minutes after intraperitoneal administration of 37.5 mg/Kg in mice
Method in brief: (§2)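 Open-field spontaneous activity 60 min after ip dosing in 1% Tween 80; Swiss inbred mice, 10 per group (5 male, 5 female), placed singly in 19 × 25 cm cages and monitored continuously for 5 min. Total movements as mean ± SEM vs vehicle controls.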

Mus musculus [3] = assay: Rotation number in mice was determined at 12 minutes after a dose of 10 mg/Kg
Method in brief: (§3)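 Nomura water-wheel test: Swiss inbred mice (5 male, 5 female per group) dosed ip in 1% Tween 80, placed in a water tank with central wheel 1 h later. Wheel rotations counted by photointerrupter on the shaft, read at 9, 12 and 15 min. Mean ± SD vs vehicle controls.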

Mus musculus [4] = assay: Compound was tested for myorelaxant action (time in seconds on the horizontal wire with forelegs) after intraperitoneal administration of 37.5 mg/Kg in mice by traction test
Method in brief: (§4)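 Traction test on Swiss inbred mice, 10 per group (5 male, 5 female), dosed ip in 1% Tween 80; run 70 min after dosing. Time for animals to place hind legs on horizontal wire recorded in seconds. Mean ± SEM vs vehicle-treated controls, Dunnett t test.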

Mus musculus [5] = assay: Rotation number in mice was determined at 9 minutes after a dose of 10 mg/Kg; method in brief: as §3
Mus musculus [6] = assay: Rotation number in mice was determined at 15 minutes after a dose of 10 mg/Kg; method in brief: as §3
Mus musculus [7] = assay: Total number of falls in 100 seconds after intraperitoneal administration of 75 mg/Kg in mice by rotarod test; method in brief: as §1
Mus musculus [8] = assay: Total number of explored holes in 5 minutes after intraperitoneal administration of 75 mg/Kg in mice
Method in brief: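 Hole-board exploration at 65 min after ip dosing (1% Tween 80 vehicle) in Swiss inbred mice, 10 per group (5 male, 5 female). Holes explored counted by infrared detector below the hole lines over 5 min. Mean ± SEM vs vehicle controls, Dunnett t test.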

Mus musculus [9] = assay: Myorelaxant action (time in seconds on the horizontal wire with forelegs) after intraperitoneal administration of 75 mg/Kg in mice by traction test; method in brief: as §4
Mus musculus [10] = assay: Total number of movements in 5 minutes after intraperitoneal administration of 75 mg/Kg in mice; method in brief: as §2
Mus musculus [11] = assay: Compound at an intraperitoneal dose of 10 mg/Kg was tested for the inhibition of abdominal constriction in mice; conditions: Abdomen, ip
Method in brief: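 Swiss inbred mice (25 ± 3 g), 10 per group (5 male, 5 female), given compound ip in 1% Tween 80. Clonidine 0.1 mg/kg po 30 min later, then phenylquinone 3.75 mg/kg ip in 5% aqueous ethanol 20 min after that. Writhing counted by observer over 10 min starting 5 min post-injection; % inhibition relative to controls.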

Mus musculus [12] = assay: Writhing number was determined against clonidine induced analgesia by the compound at an intraperitoneal dose of 10 mg/Kg in mice
Mus musculus [13] = assay: Rotation number in mice was determined at 9 minutes after a dose of 2.5 mg/Kg
Method in brief: (§5)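 Nomura water-wheel test in Swiss inbred mice (25 ± 3 g), groups of 10 (5 male, 5 female). Drug given ip in 1% Tween 80, single dose. Mouse placed in a water tank with a central wheel 1 h after dosing. Wheel rotations counted by photointerrupter, read at 9, 12 and 15 min. Mean ± SD versus vehicle controls.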

Mus musculus [14] = assay: Compound was tested for total number of falls in 100 seconds after intraperitoneal administration of 10 mg/Kg in mice by rotarod test
Method in brief: (§6)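 Swiss inbred mice (25 ± 3 g), groups of 10 (5 male, 5 female), given drug ip in 1% Tween 80; vehicle-treated controls. Single sequence per animal: open-field movements counted over 5 min at 60 min, hole-board explorations (infrared counting, 5 min) at 65 min, traction-test wire time at 70 min, Rota-Rod falls over 100 s at 80 min. Mean ± SEM, Dunnett t test.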

Mus musculus [15] = assay: Compound was tested for myorelaxant action (time in seconds on the horizontal wire with forelegs) after intraperitoneal administration of 10 mg/Kg in mice by traction test; method in brief: as §6
Mus musculus [16] = assay: Rotation number in mice was determined at 9 minutes after a dose of 5 mg/Kg; method in brief: as §5
Mus musculus [17] = assay: Rotation number in mice was determined at 12 minutes after a dose of 2.5 mg/Kg; method in brief: as §5
Mus musculus [18] = assay: Compound was tested for total number of explored holes in 5 minutes after intraperitoneal administration of 10 mg/Kg in mice; method in brief: as §6
Mus musculus [19] = assay: Compound was tested for total number of movements in 5 minutes after intraperitoneal administration of 10 mg/Kg in mice; method in brief: as §6
Mus musculus [20] = assay: Rotation number in mice was determined at 12 minutes after a dose of 5 mg/Kg; method in brief: as §5
Mus musculus [21] = assay: Rotation number in mice was determined at 15 minutes after a dose of 5 mg/Kg; method in brief: as §5
Mus musculus [22] = assay: Rotation number in mice was determined at 15 minutes after a dose of 2.5 mg/Kg; method in brief: as §5

| SMILES | Rotation number (Mus musculus [3]) | Rotation number (Mus musculus [5]) | Rotation number (Mus musculus [6]) | Activity (Mus musculus [7]) | Exploratory activity (Mus musculus [8]) | Time (Mus musculus [9]) | Spontaneous motor activity (Mus musculus [10]) | other results |
| --- | --- | --- | --- | --- | --- | --- | --- | --- |
| c1ccc2c(c1)CN1CCNCC1c1cccn1-2 (stereo unspecified) | 10 | 17 | 12 |  |  |  |  | Activity (Mus musculus [1]): 3; Spontaneous motor activity (Mus musculus [2]): 111; Time (Mus musculus [4]): 4.9 s |
| O=C1CNCC2c3cccn3-c3ccccc3CN12 (stereo unspecified) | 17 | 15 | 10 |  |  |  |  |  |
| CN1CCN2Cc3ccccc3-n3cccc3C2C1 (stereo unspecified) | 16 | 21 | 11 | 5 | 3.8 | 4.4 s | 96 |  |
| O=C1CN(Cc2ccc(F)cc2)CC2c3cccn3-c3ccccc3CN12 (stereo unspecified) |  |  |  | 1.8 | 6 | 4.2 s | 178 |  |
| CN1CC(=O)N2Cc3ccccc3-n3cccc3C2C1 (stereo unspecified) | 14 | 17 | 10 | 8.7 | 13 | 1 s | 90 |  |
| CCN1CC(=O)N2Cc3ccccc3-n3cccc3C2C1 (stereo unspecified) | 17 | 22 | 22 | 0.4 | 9.8 | 2.1 s | 285 |  |
| CC(=O)N1CC(=O)N2Cc3ccccc3-n3cccc3C2C1 (stereo unspecified) | 57 | 54 | 49 | 1 | 10.7 | 3.5 s | 121 |  |
| CC(=O)N1CCN2Cc3ccccc3-n3cccc3C2C1 (stereo unspecified) | 23 | 21 | 17 |  |  |  |  |  |
| O=C1NCC(=O)N2Cc3ccccc3-n3cccc3C12 (stereo unspecified) | 15 | 18 | 11 | 2.5 | 14.7 | 5.5 s | 247 | inhibition in vivo at 10 mg/kg (Mus musculus [11]): 43%; Writhing number (Mus musculus [12]): 12 |
| O=C1CN(Cc2ccccc2)CC2c3cccn3-c3ccccc3CN12 (stereo unspecified) | 41 | 45 | 31 |  |  |  |  |  |
| C=CCN1CCN2Cc3ccccc3-n3cccc3C2C1 (stereo unspecified) | 16 | 16 | 14 |  |  |  |  |  |
| O=C1CC2c3cccn3-c3ccccc3CN2C(=O)CN1 (stereo unspecified) | 27 | 35 | 27 | 0.6 | 17.2 | 2.3 s | 173 |  |
| O=C(c1ccc(Cl)cc1)N1CCN2Cc3ccccc3-n3cccc3C2C1 (stereo unspecified) | 6 | 7 | 7 |  |  |  |  |  |
| Clc1ccc(CN2CCN3Cc4ccccc4-n4cccc4C3C2)cc1 (stereo unspecified) | 14 | 22 | 11 | 2.1 | 9.3 | 2 s | 142 |  |
| O=C1CN(Cc2ccc(Cl)cc2)CC2c3cccn3-c3ccccc3CN12 (stereo unspecified) |  |  |  |  |  |  |  | inhibition in vivo at 10 mg/kg (Mus musculus [11]): 63%; Writhing number (Mus musculus [12]): 8 |
| CCN1CCN2Cc3ccccc3-n3cccc3C2C1 (stereo unspecified) | 27 | 30 | 24 | 1.1 | 7.6 | 3.1 s | 188 |  |
| CN1CCN2c3ccccc3Cn3cccc3C2C1 (stereo unspecified) [APTAZAPINE] | 5 | 8 | 2 | 6.5 | 0.5 | 8.1 s | 59 | inhibition in vivo at 10 mg/kg (Mus musculus [11]): 14%; Rotation number (Mus musculus [13]): 12; Activity (Mus musculus [14]): 5; Time (Mus musculus [15]): 2.5 s; Rotation number (Mus musculus [16]): 5; Writhing number (Mus musculus [12]): 18; Rotation number (Mus musculus [17]): 3; Exploratory activity (Mus musculus [18]): 8.8; Spontaneous motor activity (Mus musculus [19]): 168; Rotation number (Mus musculus [20]): 8; Rotation number (Mus musculus [21]): 2; Rotation number (Mus musculus [22]): 2 |
| CN(C)CCCN1c2ccccc2CCc2ccccc21 [IMIPRAMINE] | 40 | 48 | 36 |  |  |  |  | inhibition in vivo at 10 mg/kg (Mus musculus [11]): 100%; Activity (Mus musculus [1]): 4.8; Spontaneous motor activity (Mus musculus [2]): 183; Time (Mus musculus [4]): 5.7 s |
